Assay results reported in ChEMBL document CHEMBL1128185, “New orally active serine protease inhibitors: structural requirements for their good oral activity” (J Med Chem, 1995).

Tests used:
[1] = The half-life period in vitro in rat small Intestine Homogenate; type: ADME
Outline: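 Small intestine from rats fasted 20 h, saline-washed, homogenized in 8 vol 1/10 M sodium phosphate pH 7.4, spun at 600g for 15 min; supernatant (1.0 mL) given 10 µL drug (5 mg/mL in 80% aqueous acetonitrile), 37 °C, 60 min. Aliquots quenched at intervals with acetonitrile containing internal standard and analyzed by HPLC. Half-life (min), mean of two experiments.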

[2] = The half-life period in vitro in plasma; type: ADME, cell-free
Outline: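 Rat plasma (1.0 mL) spiked with 5 µL of drug dissolved at 2 mg/mL in 80% aqueous acetonitrile, incubated at 37 °C for 60 min. Parent drug and products followed by ion-paired HPLC with internal standard; metabolites identified by retention times of synthesized authentic samples. Stability expressed as half-life (min), mean of two separate experiments.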

Structure (SMILES) | half-life [1] [min] | half-life [2] [min]
C/C(=C\c1ccc(C(=O)Oc2ccc(C(=N)N)cc2)cc1)C(=O)N(CC(=O)O)Cc1ccccc1 | 50 | > 60
C/C(=C\c1ccc(C(=O)Oc2ccc(C(=N)N)cc2)cc1)C(=O)N(CC(=O)O)C1CCCCC1 | 49 | > 60
CCOC(=O)CN(C(=O)/C(C)=C/c1ccc(C(=O)Oc2ccc(C(=N)N)cc2)cc1)C1CCCCC1 | > 60 | < 5
C/C(=C\c1ccc(C(=O)Oc2ccc(C(=N)N)cc2)cc1)C(=O)N(CCO)Cc1ccccc1 | 41 | < 5
C=CCN(CCC(=O)O)C(=O)/C(C)=C/c1ccc(C(=O)Oc2ccc(C(=N)N)cc2)cc1 | > 60 | 47
CCOC(=O)CN(Cc1ccccc1)C(=O)/C(C)=C/c1ccc(C(=O)Oc2ccc(C(=N)N)cc2)cc1 | 44 | < 1
C/C(=C\c1ccc(C(=O)Oc2ccc(C(=N)N)cc2)cc1)C(=O)N(CC(=O)O)C1CCCC1 | 42 | 23

Now from value to molecule:

half-life [1] [min] | half-life [2] [min] | Structure (SMILES)
> 60 | < 5 | CCOC(=O)CN(C(=O)/C(C)=C/c1ccc(C(=O)Oc2ccc(C(=N)N)cc2)cc1)C1CCCC1
– | 14 | CCOC(=O)CCCN(C(=O)/C(C)=C/c1ccc(C(=O)Oc2ccc(C(=N)N)cc2)cc1)C(C(=O)O)C(=O)OCC (stereo not given)
55 | > 60 | C=CCN(CCCC(=O)O)C(=O)/C(C)=C/c1ccc(C(=O)Oc2ccc(C(=N)N)cc2)cc1
– | < 1 | CCOC(=O)CCCN(C(=O)/C(C)=C/c1ccc(C(=O)Oc2ccc(C(=N)N)cc2)cc1)C(C(=O)OCC)C(=O)OCC
> 60 | 60 | CCN(CC(=O)O)C(=O)/C(C)=C/c1ccc(C(=O)Oc2ccc(C(=N)N)cc2)cc1
– | 29 | CCOC(=O)C(C(=O)OCC)N(CCCC(=O)O)C(=O)/C(C)=C/c1ccc(C(=O)Oc2ccc(C(=N)N)cc2)cc1
– | < 1 | C=CCN(CCC(=O)OCC)C(=O)/C(C)=C/c1ccc(C(=O)Oc2ccc(C(=N)N)cc2)cc1
– | < 1 | C=CCN(CCCC(=O)OCC)C(=O)/C(C)=C/c1ccc(C(=O)Oc2ccc(C(=N)N)cc2)cc1
